# Screening data (PubChem BioAssay)
# BB579 growth dn – reduces growth of yeast BB579 in restrictive medium | S. cerevisiae BB579 growth, OD615, 48 h | inhibition, % at 10 µM | 140,000 compounds, 0.51% hits | AID 804;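 active means inhibition above a set limit, 3 SD over the mean compound inhibition, cut at about 44% in these data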
#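 Material: Saccharomyces cerevisiae DeaD strain BB579, replicative lifespan model yeast; buffer or medium: CSMM-D restrictive synthetic medium containing dextrose (glucose); compound: 10 µM single dose, DMSO 0.25%; timing: 48 h compound exposure at 30 °C after 4 h preincubation; signal: turbidity as optical density at 615 nm; benchmarks: positive control amphotericin B 10 µg/mL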
# WT yeast gro inh – growth inhibition of WT yeast, mitochondrial fusion screen; mitochondrial fusion phenotypic screen, WT strain; inhibition, % at 10 µM; 190,000 compounds, 2.1% hits; in the data active means inhibition above about 58%; tested in S. cerevisiae
# RAM inhibit – yeast RAM network inhibition; S. cerevisiae dse1pr::URA3 reporter, 5-FOA growth OD615, 2 d; analog-sensitive cbk1-as2 kinase mutant strain; inhibition, % at 50 µM; 190,000 compounds, 1.8% hits;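 active means inhibition above a set limit, 3 SD over mean compound inhibition, cut at about 8.4% in these data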;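 further: 0% = DMSO-only wells with no growth and 100% = 10 µM 1-NA-PP1 full growth; inhibition rescues growth on 5-FOA so higher OD means more RAM inhibition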
# Measles CPE – protection of cells from measles virus | Measles virus-infected cells, CPE protection, absorbance | protection (pct of control), % at 4 µM | 140,000 compounds, 1.5% hits | AID 841; in the data active means protection mostly above about 24%, no sharp cut-off; inactive means mostly below about 26%
# DAT uptake mod – changed human dopamine transporter uptake under cocaine IC80; AID 449768; 110,000 compounds, 1.3% hits; LLC-PK1 hDAT cells, [14C]-dopamine uptake with cocaine IC80; actives deviate in either direction; B-score at 10 µM; Q01959;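 active means Z score or B-score, a plate-position-corrected score, falls beyond the plate's 99.7% confidence bounds, in either direction; inactive means both scores lie inside the 99.7% bounds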;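 further: scored against the spread of the other compound wells on the same plate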
# Target sequence (Q01959 whole entry, looked up): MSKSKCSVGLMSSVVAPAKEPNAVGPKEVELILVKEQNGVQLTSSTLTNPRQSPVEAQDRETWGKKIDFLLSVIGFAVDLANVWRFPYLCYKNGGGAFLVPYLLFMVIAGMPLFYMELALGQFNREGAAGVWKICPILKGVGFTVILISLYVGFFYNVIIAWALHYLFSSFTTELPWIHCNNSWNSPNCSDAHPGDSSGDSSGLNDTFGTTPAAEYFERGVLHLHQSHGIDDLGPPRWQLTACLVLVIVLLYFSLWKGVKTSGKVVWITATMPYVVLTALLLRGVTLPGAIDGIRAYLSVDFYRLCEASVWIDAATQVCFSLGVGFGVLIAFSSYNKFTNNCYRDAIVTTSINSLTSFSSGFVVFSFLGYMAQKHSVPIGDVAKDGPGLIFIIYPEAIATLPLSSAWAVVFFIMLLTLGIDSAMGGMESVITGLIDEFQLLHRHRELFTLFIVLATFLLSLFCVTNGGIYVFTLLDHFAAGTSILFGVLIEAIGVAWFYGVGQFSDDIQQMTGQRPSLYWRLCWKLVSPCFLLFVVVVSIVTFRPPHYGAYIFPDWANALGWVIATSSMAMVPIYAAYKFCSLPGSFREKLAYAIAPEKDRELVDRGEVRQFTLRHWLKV
# Yeast lifespan up – extends the lifespan of yeast; S. cerevisiae growth with nicotinamide, OD615; deaD strain in restrictive glucose medium; inhibition of the nicotinamide effect, % at 10 µM; 130,000 compounds, 0.68% hits;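 active means inhibition above a set limit, placed 3 SD over the median of all compounds, cut at about 26% in these data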;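 further: 0% = nicotinamide-treated wells and 100% = cells grown without nicotinamide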
#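 assay system = DeaD-strain S. cerevisiae | measured by = absorbance at 615 nm | probe or stimulus = nicotinamide 1.5 mM | buffer or medium = CSMM-D glucose medium, restrictive | times = 48 h at 30 °C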
# An asterisk follows results filed as active; . = no result shown. The list is not random: actives were taken first. Their share in the collection is about 6.1%.
SMILES,BB579 growth dn,WT yeast gro inh,RAM inhibit,Measles CPE,DAT uptake mod,Yeast lifespan up
CC1CCN(c2ccccc2NC(=O)c2ccc(F)cc2)CC1,-17,72*,1,16,-0.73,-12
NS(=O)(=O)c1cccc(NC(=O)COC(=O)/C(=C/c2cccs2)c2cccs2)c1,-14,-12,5,15,.,-1
CC(C)(Nc1ccccc1)C(=O)c1ccccc1,8,16,0,32*,.,6
Cc1nc(-c2ccc(Br)cc2)ccc1C(=O)O,15,-13,-1,4,.,-4
Cc1cccc(CSc2nnc(N)n2-c2ccccc2)c1,-28,-7,0,6,-0.0038,.
COc1cccc(N2CCN(c3ncnc4c3[nH]c3ccccc34)CC2C)c1 (stereo unspecified),-30,65*,0,11,-0.84,-10
CCCN(C(=O)c1cccs1)c1nnc(-c2ccncc2)s1,19,2,-1,5,0.81,-12
CCc1c(C)c(C#N)c2nc3ccccc3n2c1Cl,18,30,6,0,.,28*
O=C(N/N=C/c1cccnc1)c1ccc2c(c1)OCCO2,-16,8,1,4,.,1
COc1ccc(CCCc2nnc(SCC(=O)N/N=C\c3ccc(O)c(OC)c3)o2)cc1C,-28,15,2,25,0.039,-24
CC(C)C1C(c2ccccc2)N(C)C(c2ccccc2)CC1(O)c1ccccc1 (stereo unspecified),-69,63,0,5,-1.7,46*
CC1(C)NC(=O)N(CC(O)COc2ccc(N3C(=O)c4ccccc4C3=O)cc2)C1=O (stereo unspecified),-3,3,2,47*,0.67,0
Oc1c(Br)cc(Br)cc1C=Nc1ccc2c(c1)OCCO2,.,10,-2,.,.,.
CCOC(=O)c1sc(=S)n(-c2ccccc2OC)c1N,4,5,1,14,-0.67,-11
Cc1cc(C)c(NC(=O)COC(=O)c2cccc3c2C(=O)c2ccccc2C3=O)c(C)c1,-39,12,4,6,.,18
COc1ccccc1CN1C[C@@H]2C[C@@H](c3[nH]c4c(C)cccc4c3C)N3CCC[C@@]23C1=O,.,29,-1,.,.,.
CN(C(=O)c1cccc(COc2ccc(Cl)cc2Cl)c1)c1ccccc1,-29,77*,4,8,.,1
CCOC(=O)c1c(-c2cccs2)csc1NC(=O)CNCCN1CCOCC1,23,-8,-1,4,-0.098,-6
O=c1c2ccccc2c(-c2ccccc2)nn1-c1ccc(Cl)c(Cl)c1,3,5,4,9,-0.68,-17
Cc1ccc(NC(=O)Cc2cc(C(=O)O)c3ccccc3n2)c(C)c1,.,3,4,.,.,.
O=c1cc(N2CCCCC2)c(-c2ccccc2)nn1Cc1c(Cl)cccc1Cl,-35,89*,1,11,0.77,-17
Cc1cccc(C)c1N(CC(=O)NCc1ccc(F)cc1)C(=O)c1csnn1,.,4,0,.,.,.
COc1cccc(C(C2=C(O)CC(C)(C)CC2=O)C2C(=O)CC(C)(C)CC2=O)c1 (stereo unspecified),-32,4,0,20,.,22
O=C(Cc1cccs1)Nc1cccc(-c2ccc3nncn3n2)c1,.,-5,8.5*,.,.,.
Cc1ccc(S(=O)(=O)N[C@@H](Cc2ccccc2)C(=O)CCl)cc1,-35,45,-1,17,0.071,49*
SMILES,BB579 growth dn,WT yeast gro inh,RAM inhibit,Measles CPE,DAT uptake mod,Yeast lifespan up
CC(C)CNC(=O)c1ccccc1NC(=O)CN(c1ccccc1)S(=O)(=O)N(C)C,.,12,1,.,.,.
O=C(CNc1cccc2ccccc12)N/N=C/C(Br)=C/c1ccccc1,-54,72*,0,3,-0.43,10
C=CCn1c2ccccc2n2nc(C)c(=O)nc12,-32,-13,0,38*,0.075,.
COC(=O)Cc1csc(Nc2ccccc2Cl)n1,8,36,0,8,.,-6
CSC1=N/C(=C\c2ccccc2)C(=O)N1C,-5,10,0,11,-0.72,-17
Clc1cc(Cl)cc(C2=NCCC(c3ccccc3)O2)c1 (stereo unspecified),-28,75*,2,27,.,-8
Cc1ccc(NC(=O)C(OC(=O)c2ccc(O)cc2)c2ccccc2)cc1Cl (stereo unspecified),-40,89*,8.5*,7,.,-2
O=C(Nc1cccc(C(F)(F)F)c1)c1ccco1,3,10,0,7,0.097,-18
Cc1ccc(-n2c(O)c(C=Nc3ccccc3-c3n[nH]c(=S)[nH]c3=O)c3ccccc3c2=O)cc1C,.,1,7,.,.,.
Cc1ccc(NC(=O)c2nc[nH]c2C(=O)N[C@@H](C)c2ccccc2)cc1,.,74*,6,.,0.85,.
CCOc1ccc(CCNC(=O)c2ccc(N3CCCC3=O)cc2)cc1OCC,-19,-1,-1,9,-7.7*,-12
NC(=O)COC(=O)/C=C/c1cccc(Br)c1,.,-12,1,.,.,.
COC(=O)c1ccc(COc2cc(O)c3c(c2)OC(C)(C)CC3=O)cc1,-66,4,10*,1,-1.1,0
O/N=C/c1ccc(OCc2ccccc2)c(Br)c1,45*,54,-1,42*,.,-11
CC(C)C1CC(C(F)(F)F)n2nc(C(=O)O)cc2N1 (stereo unspecified),.,2,1,.,.,.
CCOc1ccc(Nc2cc(C)nc(-n3nc(C)cc3C)n2)cc1,10,68,0,43*,-0.81,-8
CC(=O)c1c(C)nc(-c2ccccc2)nc1NC(=O)C(C)C,-37,3,0,11,-1.1,-9
Cc1cccc(NC(NC(=O)Cc2ccccc2)C(Cl)(Cl)Cl)c1 (stereo unspecified),-20,-10,2,58*,.,8
CCC(C)(C)c1ccc(OCCN2C(=O)NC(C)(C)C2=O)cc1,-9,-22,1,18,1.2,-5
COC(=O)N/N=C/c1cc(C)n(-c2ccc(F)cc2)c1C,.,-3,0,.,.,.
O=C(Oc1cccccc1=O)c1ccccc1,.,-2,-1,.,.,.
CCn1c(NCc2ccccn2)nc2c1c(=O)n(C)c(=O)n2C,-7,-3,2,34,4*,-2
O=C(Oc1c(CN2CCOCC2)cc(Cl)c2cccnc12)c1cccs1,.,6,-1,.,.,.
O=C(Nc1ccccc1N1CCN(c2ccccc2)CC1)c1ccccc1F,.,26,5,.,.,.
COc1ccc(C2C3=C(CC(C)(C)CC3=O)Nc3cc4c(cc32)OCO4)cc1 (stereo unspecified),-47,5,1,5,2.5*,2
O=C(c1ccc(F)cc1)N1CCN(c2cc(=O)[nH]nc2-c2ccccc2)CC1,-26,0,0,39*,0.48,-18
c1ccc(Nc2scc(-c3ccccc3)[n+]2Cc2ccco2)cc1,.,67*,3,.,.,.
